ChEMBL document CHEMBL4152256, “Structure-activity relationship of new antimalarial 1-aryl-3-susbtituted propanol derivatives: Synthesis, preliminary toxicity profiling, parasite life cycle stage studies, target exploration, and targeted delivery” (Eur J Med Chem, 2018)

Key:
[1] = Genotoxicity in Salmonella typhimurium TA1535 harboring pSK1002 assessed as survival at 0.125 mg/ml in absence of Sprague-Dawley rat liver S9 fraction after by SOS/umu assay relative to control; type: toxicity, organism-based; settings: salmonella enterica subsp. enterica serovar typhimurium, read-out: Survival
[2] = Genotoxicity in Salmonella typhimurium TA1535 harboring pSK1002 assessed as survival at 0.063 mg/ml in presence of Sprague-Dawley rat liver S9 fraction after by SOS/umu assay relative to control; type: toxicity, organism-based; settings: salmonella enterica subsp. enterica serovar typhimurium, read-out: Survival
[3] = Genotoxicity in Salmonella typhimurium TA1535 harboring pSK1002 assessed as umu gene induction at 0.002 mg/ml in presence of Sprague-Dawley rat liver S9 fraction after by SOS/umu assay relative to control; type: toxicity, organism-based; settings: salmonella enterica subsp. enterica serovar typhimurium, read-out: FC
[4] = Genotoxicity in Salmonella typhimurium TA1535 harboring pSK1002 assessed as umu gene induction at 0.031 mg/ml in presence of Sprague-Dawley rat liver S9 fraction after by SOS/umu assay relative to control; type: toxicity, organism-based; settings: salmonella enterica subsp. enterica serovar typhimurium, read-out: FC
[5] = Genotoxicity in Salmonella typhimurium TA1535 harboring pSK1002 assessed as umu gene induction at 0.008 mg/ml in absence of Sprague-Dawley rat liver S9 fraction after by SOS/umu assay relative to control; type: toxicity, organism-based; settings: salmonella enterica subsp. enterica serovar typhimurium, read-out: FC
[6] = Genotoxicity in Salmonella typhimurium TA1535 harboring pSK1002 assessed as umu gene induction at 0.004 mg/ml in presence of Sprague-Dawley rat liver S9 fraction after by SOS/umu assay relative to control; type: toxicity, organism-based; settings: salmonella enterica subsp. enterica serovar typhimurium, read-out: FC
[7] = Genotoxicity in Salmonella typhimurium TA1535 harboring pSK1002 assessed as survival at 0.125 mg/ml in presence of Sprague-Dawley rat liver S9 fraction after by SOS/umu assay relative to control; type: toxicity, organism-based; settings: salmonella enterica subsp. enterica serovar typhimurium, read-out: Survival
[8] = Genotoxicity in Salmonella typhimurium TA1535 harboring pSK1002 assessed as umu gene induction at 0.063 mg/ml in absence of Sprague-Dawley rat liver S9 fraction after by SOS/umu assay relative to control; type: toxicity, organism-based; settings: salmonella enterica subsp. enterica serovar typhimurium, read-out: FC
[9] = Genotoxicity in Salmonella typhimurium TA1535 harboring pSK1002 assessed as umu gene induction at 0.063 mg/ml in presence of Sprague-Dawley rat liver S9 fraction after by SOS/umu assay relative to control; type: toxicity, organism-based; settings: salmonella enterica subsp. enterica serovar typhimurium, read-out: FC
[10] = Genotoxicity in Salmonella typhimurium TA1535 harboring pSK1002 assessed as survival at 0.001 mg/ml in presence of Sprague-Dawley rat liver S9 fraction after by SOS/umu assay relative to control; type: toxicity, organism-based; settings: salmonella enterica subsp. enterica serovar typhimurium, read-out: Survival
[11] = Genotoxicity in Salmonella typhimurium TA1535 harboring pSK1002 assessed as survival at 0.016 mg/ml in presence of Sprague-Dawley rat liver S9 fraction after by SOS/umu assay relative to control; type: toxicity, organism-based; settings: salmonella enterica subsp. enterica serovar typhimurium, read-out: Survival
[12] = Genotoxicity in Salmonella typhimurium TA1535 harboring pSK1002 assessed as umu gene induction at 0.001 mg/ml in absence of Sprague-Dawley rat liver S9 fraction after by SOS/umu assay relative to control; type: toxicity, organism-based; settings: salmonella enterica subsp. enterica serovar typhimurium, read-out: FC
[13] = Genotoxicity in Salmonella typhimurium TA1535 harboring pSK1002 assessed as survival at 0.031 mg/ml in presence of Sprague-Dawley rat liver S9 fraction after by SOS/umu assay relative to control; type: toxicity, organism-based; settings: salmonella enterica subsp. enterica serovar typhimurium, read-out: Survival
[14] = Genotoxicity in Salmonella typhimurium TA1535 harboring pSK1002 assessed as umu gene induction at 0.016 mg/ml in presence of Sprague-Dawley rat liver S9 fraction after by SOS/umu assay relative to control; type: toxicity, organism-based; settings: salmonella enterica subsp. enterica serovar typhimurium, read-out: FC
[15] = Cytotoxicity against human HepG2A16 cells by MTT assay; type: cell-based
Outline: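 MTT viability assay on HepG2-A16 cells, giving CC50 values.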

[16] = Genotoxicity in Salmonella typhimurium TA1535 harboring pSK1002 assessed as survival at 0.002 mg/ml in absence of Sprague-Dawley rat liver S9 fraction after by SOS/umu assay relative to control; type: toxicity, organism-based; settings: salmonella enterica subsp. enterica serovar typhimurium, read-out: Survival
[17] = Genotoxicity in Salmonella typhimurium TA1535 harboring pSK1002 assessed as survival at 0.004 mg/ml in presence of Sprague-Dawley rat liver S9 fraction after by SOS/umu assay relative to control; type: toxicity, organism-based; settings: salmonella enterica subsp. enterica serovar typhimurium, read-out: Survival
[18] = Genotoxicity in Salmonella typhimurium TA1535 harboring pSK1002 assessed as umu gene induction at 0.125 mg/ml in absence of Sprague-Dawley rat liver S9 fraction after by SOS/umu assay relative to control; type: toxicity, organism-based; settings: salmonella enterica subsp. enterica serovar typhimurium, read-out: FC
[19] = Genotoxicity in Salmonella typhimurium TA1535 harboring pSK1002 assessed as survival at 0.004 mg/ml in absence of Sprague-Dawley rat liver S9 fraction after by SOS/umu assay relative to control; type: toxicity, organism-based; settings: salmonella enterica subsp. enterica serovar typhimurium, read-out: Survival
[20] = Genotoxicity in Salmonella typhimurium TA1535 harboring pSK1002 assessed as umu gene induction at 0.008 mg/ml in presence of Sprague-Dawley rat liver S9 fraction after by SOS/umu assay relative to control; type: toxicity, organism-based; settings: salmonella enterica subsp. enterica serovar typhimurium, read-out: FC
[21] = Genotoxicity in Salmonella typhimurium TA1535 harboring pSK1002 assessed as umu gene induction at 0.016 mg/ml in absence of Sprague-Dawley rat liver S9 fraction after by SOS/umu assay relative to control; type: toxicity, organism-based; settings: salmonella enterica subsp. enterica serovar typhimurium, read-out: FC
[22] = Genotoxicity in Salmonella typhimurium TA1535 harboring pSK1002 assessed as umu gene induction at 0.002 mg/ml in absence of Sprague-Dawley rat liver S9 fraction after by SOS/umu assay relative to control; type: toxicity, organism-based; settings: salmonella enterica subsp. enterica serovar typhimurium, read-out: FC
[23] = Selectivity index, ratio of CC50 for human HepG2A16 cells by MTT assay to IC50 for multidrug-resistant Plasmodium falciparum FCR-3; type: toxicity; settings: for selectivity ratio: HepG2A16 cells, read-out: Ratio CC50/IC50
Outline: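 HepG2-A16 human hepatoma cells were tested by MTT viability assay to give CC50. Blood-stage activity was measured against the multidrug-resistant P. falciparum FCR-3 strain by [3H]-hypoxanthine incorporation to give IC50. SI = CC50 HepG2 / FCR-3 IC50.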

[24] = Genotoxicity in Salmonella typhimurium TA1535 harboring pSK1002 assessed as survival at 0.002 mg/ml in presence of Sprague-Dawley rat liver S9 fraction after by SOS/umu assay relative to control; type: toxicity, organism-based; settings: salmonella enterica subsp. enterica serovar typhimurium, read-out: Survival
[25] = Genotoxicity in Salmonella typhimurium TA1535 harboring pSK1002 assessed as umu gene induction at 0.125 mg/ml in presence of Sprague-Dawley rat liver S9 fraction after by SOS/umu assay relative to control; type: toxicity, organism-based; settings: salmonella enterica subsp. enterica serovar typhimurium, read-out: FC
[26] = Genotoxicity in Salmonella typhimurium TA1535 harboring pSK1002 assessed as umu gene induction at 0.004 mg/ml in absence of Sprague-Dawley rat liver S9 fraction after by SOS/umu assay relative to control; type: toxicity, organism-based; settings: salmonella enterica subsp. enterica serovar typhimurium, read-out: FC
[27] = Genotoxicity in Salmonella typhimurium TA1535 harboring pSK1002 assessed as survival at 0.063 mg/ml in absence of Sprague-Dawley rat liver S9 fraction after by SOS/umu assay relative to control; type: toxicity, organism-based; settings: salmonella enterica subsp. enterica serovar typhimurium, read-out: Survival
[28] = Genotoxicity in Salmonella typhimurium TA1535 harboring pSK1002 assessed as survival at 0.016 mg/ml in absence of Sprague-Dawley rat liver S9 fraction after by SOS/umu assay relative to control; type: toxicity, organism-based; settings: salmonella enterica subsp. enterica serovar typhimurium, read-out: Survival
[29] = Genotoxicity in Salmonella typhimurium TA1535 harboring pSK1002 assessed as umu gene induction at 0.001 mg/ml in presence of Sprague-Dawley rat liver S9 fraction after by SOS/umu assay relative to control; type: toxicity, organism-based; settings: salmonella enterica subsp. enterica serovar typhimurium, read-out: FC

Structure (SMILES) | viability at 0.063 mg/ml [2] [%] | fold induction at 0.002 mg/ml [3] | fold induction at 0.008 mg/ml [5] | fold induction at 0.004 mg/ml [6] | fold induction at 0.063 mg/ml [8] | fold induction at 0.063 mg/ml [9] | viability at 0.001 mg/ml [10] [%] | viability at 0.016 mg/ml [11] [%] | fold induction at 0.001 mg/ml [12] | fold induction at 0.016 mg/ml [14] | viability at 0.002 mg/ml [16] [%] | viability at 0.004 mg/ml [17] [%] | viability at 0.004 mg/ml [19] [%] | fold induction at 0.008 mg/ml [20] | fold induction at 0.016 mg/ml [21] | fold induction at 0.002 mg/ml [22] | viability at 0.002 mg/ml [24] [%] | fold induction at 0.004 mg/ml [26] | viability at 0.063 mg/ml [27] [%] | viability at 0.016 mg/ml [28] [%] | also measured
OC(CCN1CCN(c2ccc(F)cc2)CC1)c1ccc(F)c2ccccc12 (centres undefined) | 112 | 0.8 | 0.5 | 0.8 | 0.5 | 0.5 | 101 | 72.4 | 0.7 | 0.9 | 110 | 95.6 | 87.9 | 0.7 | 0.7 | 0.7 | 100 | 0.8 | 118 | 85.4 | viability at 0.125 mg/ml [1]: 56.2%; fold induction at 0.031 mg/ml [4]: 0.5; viability at 0.125 mg/ml [7]: 59.6%; viability at 0.031 mg/ml [13]: 140%; CC50 ([15]; HepG2A16 cells): 29.4 µM; fold induction at 0.125 mg/ml [18]: 0.7; selectivity ratio [23]: 7; fold induction at 0.125 mg/ml [25]: 0.7; fold induction at 0.001 mg/ml [29]: 0.9
COc1ccccc1N1CCN(CCC(O)c2ccc(F)cc2)CC1 (stereo in doubt; 66) | 100 | 1.2 | 1 | 1 | 0.9 | 0.9 | 91.6 | 82.8 | 1.1 | 1.1 | 114 | 93.1 | 108 | 1 | 1 | 1 | 80.7 | 1.1 | 108 | 108 | viability at 0.125 mg/ml [1]: 107%; fold induction at 0.031 mg/ml [4]: 0.9; viability at 0.125 mg/ml [7]: 89.8%; viability at 0.031 mg/ml [13]: 99.2%; CC50 [15]: 19.5 µM; fold induction at 0.125 mg/ml [18]: 0.9; Ratio CC50/IC50 [23]: 103; fold induction at 0.125 mg/ml [25]: 1; fold induction at 0.001 mg/ml [29]: 1.3
N#Cc1ccc(N2CCC(NCCC(O)c3ccc(F)c4ccccc34)CC2)c(C(F)(F)F)c1 (stereo in doubt; 72) | 85.2 | 1 | 0.8 | 0.7 | 0.3 | 0.2 | 121 | 36.3 | 1 | 0.6 | 110 | 136 | 33.3 | 1.3 | 0.8 | 1.3 | 136 | 0.9 | 54.7 | 28.3 | viability at 0.125 mg/ml [1]: 62.4%; fold induction at 0.031 mg/ml [4]: 0.6; viability at 0.125 mg/ml [7]: 91%; viability at 0.031 mg/ml [13]: 35%; CC50 [15]: 6.22 µM; fold induction at 0.125 mg/ml [18]: 0.2; Ratio CC50/IC50 [23]: 78; fold induction at 0.125 mg/ml [25]: 0.2; fold induction at 0.001 mg/ml [29]: 0.8
N#Cc1ccc(N2CCC(NCCC(O)c3ccc(F)c4ccccc34)CC2)c(Br)c1 (centres undefined) | 46.3 | 0.8 | 2.2 | 0.9 | 0.6 | 0.6 | 87.2 | 80.2 | 1.3 | 1.9 | 106 | 97.5 | 107 | 1 | 2.1 | 1.4 | 65.3 | 1.4 | 42.6 | 18.6 | fold induction at 0.031 mg/ml [4]: 1.2; viability at 0.031 mg/ml [13]: 35.3%; CC50 ([15]; HepG2A16 cells): 9.87 µM; selectivity ratio [23]: 141; fold induction at 0.001 mg/ml [29]: 0.9
N#Cc1ccc(N2CCC(NCCC(O)c3ccc(F)c4ccccc34)CC2)c(Cl)c1 (centres undefined) | 82.8 | 0.8 | 0.8 | 0.5 | 0.3 | 0.2 | 154 | 38.5 | 1 | 0.6 | 117 | 169 | 32.2 | 1.1 | 0.6 | 1 | 148 | 1 | 55.4 | 36.8 | viability at 0.125 mg/ml [1]: 79.8%; viability at 0.125 mg/ml [7]: 134%; CC50 ([15]; HepG2A16 cells): 7.95 µM; fold induction at 0.125 mg/ml [18]: 0.1; selectivity ratio [23]: 88; fold induction at 0.125 mg/ml [25]: 0.1; fold induction at 0.001 mg/ml [29]: 0.9
OC(CCN1CCN(C(c2ccccc2)c2ccccc2)CC1)c1ccc(F)c2ccccc12 (centres undefined) | 91.9 | 0.8 | 1.4 | 0.8 | 0.8 | 1.5 | 108 | 99.6 | 0.6 | 0.7 | 77.8 | 111 | 69 | 0.4 | 1.4 | 0.8 | 114 | 1.3 | 141 | 86.3 | fold induction at 0.031 mg/ml [4]: 1.2; viability at 0.031 mg/ml [13]: 95.2%; CC50 ([15]; HepG2A16 cells): 19.9 µM; selectivity ratio [23]: 60; fold induction at 0.001 mg/ml [29]: 0.9
